Measurements taken from paper PMC3361572 (Chemistry & biology, 2012).
pIC50: −log10 of the molar value. “Also recorded” adds a separate entry of the source.

What was measured:
FAAH [1] = target: T1, FAAH (Rattus norvegicus, UniProt P97612); test: brain AEA hydrolytic activity from KML29-treated rats; assay type: in vivo; conditions: 1–40 mg kg^−1 i.p., 4 h
T1 sequence (P97612 1-579): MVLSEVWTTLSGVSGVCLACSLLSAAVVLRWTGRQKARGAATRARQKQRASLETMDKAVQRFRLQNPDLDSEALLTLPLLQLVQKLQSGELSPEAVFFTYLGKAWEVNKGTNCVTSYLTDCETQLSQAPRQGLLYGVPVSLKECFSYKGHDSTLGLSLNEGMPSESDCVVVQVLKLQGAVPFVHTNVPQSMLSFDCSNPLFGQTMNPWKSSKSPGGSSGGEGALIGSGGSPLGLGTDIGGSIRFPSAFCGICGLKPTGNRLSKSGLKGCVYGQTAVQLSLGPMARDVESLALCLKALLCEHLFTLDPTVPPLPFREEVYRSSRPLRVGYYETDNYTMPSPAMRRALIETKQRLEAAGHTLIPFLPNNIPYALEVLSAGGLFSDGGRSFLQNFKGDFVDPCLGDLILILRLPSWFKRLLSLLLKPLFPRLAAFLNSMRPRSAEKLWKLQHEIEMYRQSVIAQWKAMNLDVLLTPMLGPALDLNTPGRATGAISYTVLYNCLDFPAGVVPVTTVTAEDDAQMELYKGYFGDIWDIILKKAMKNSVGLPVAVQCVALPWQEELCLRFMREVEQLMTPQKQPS
Summary of the method: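 Wistar rats received the test compound i.p. (1–40 mg kg−1 in saline:emulphor:ethanol 18:1:1) or vehicle and were killed after 4 h. Brain MAGL and FAAH activities were measured as hydrolysis of 2-AG and AEA, respectively. Means ± SEM, n = 3 rats/group, compared with vehicle-treated rats.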

FAAH [2] = target: T1, FAAH; test: competitive ABPP, rat brain membrane proteome; assay type: biochemical
Summary of the method: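 Rat brain proteome pre-treated with test compound, then labelled with the serine hydrolase-directed fluorophosphonate-rhodamine (FP-Rh) activity-based probe. Proteins separated by SDS-PAGE and detected by in-gel fluorescence scanning. Inhibition scored as loss of FP-Rh labelling of the FAAH band. IC50 calculated from the gel-based ABPP data.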

FAAH [3] = target: T2, FAAH (Mus musculus, UniProt O08914); test: AEA hydrolytic activity of brain tissue from treated mice; assay type: in vivo; conditions: KML29-treated mice, 1–40 mg kg^−1 p.o.
T2 sequence (O08914 1-579): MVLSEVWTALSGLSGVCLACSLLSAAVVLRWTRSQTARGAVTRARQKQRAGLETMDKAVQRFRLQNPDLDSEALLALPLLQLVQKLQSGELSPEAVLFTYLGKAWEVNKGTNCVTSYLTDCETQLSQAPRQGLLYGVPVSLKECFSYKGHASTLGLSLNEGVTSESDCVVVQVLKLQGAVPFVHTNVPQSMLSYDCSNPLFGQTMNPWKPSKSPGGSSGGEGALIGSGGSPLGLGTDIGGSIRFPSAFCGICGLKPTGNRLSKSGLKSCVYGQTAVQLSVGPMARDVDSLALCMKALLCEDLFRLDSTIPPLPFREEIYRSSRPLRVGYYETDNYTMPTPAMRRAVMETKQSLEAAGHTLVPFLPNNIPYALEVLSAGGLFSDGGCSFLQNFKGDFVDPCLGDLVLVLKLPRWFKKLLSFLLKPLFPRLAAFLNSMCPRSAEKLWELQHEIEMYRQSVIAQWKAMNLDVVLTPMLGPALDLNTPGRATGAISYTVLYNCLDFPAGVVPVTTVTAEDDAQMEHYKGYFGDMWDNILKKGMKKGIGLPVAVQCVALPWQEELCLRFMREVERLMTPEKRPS
Summary of the method: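 C57Bl/6 mice were dosed orally with the test compound (1–40 mg kg−1) or vehicle. The compound was dissolved in PEG by prolonged sonication and mild heating. Mice were killed after 4 h. Brain was analysed for 2-AG, AA, AEA, PEA and OEA, and brain proteomes for residual AEA and 2-AG hydrolysis (substrate assay). n = 3 mice/group, means ± SEM, compared with vehicle-treated mice.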

O=C(OC(C(F)(F)F)C(F)(F)F)N1CCC(C(O)(c2ccc3c(c2)OCO3)c2ccc3c(c2)OCO3)CC1 [KML29] was tested, and the “brain AEA hydrolytic activity” value (FAAH [1]) was “not affected at any dose”, the “FAAH inhibition / cross-reactivity (gel-based ABPP)” value (FAAH [2]; rat brain proteome) was “no detectable cross-reactivity; also recorded: No inhibition of FAAH was detected” and the pIC50 (FAAH [2]; read-out: IC50 (95% CI), rat FAAH, competitive ABPP, rat brain membrane proteome) was under 4.30. The “residual FAAH activity in brain proteomes (substrate assay)” value (FAAH [3]) was “lack of any effect on FAAH”.
